This note sets out measurements from ChEMBL document CHEMBL3124923, “Isolation, structure elucidation, and biological activity of altersolanol P using Staphylococcus aureus fitness test based genome-wide screening” (2014).

Values after ≈ are worked out from the molar mass of the structure shown. Active and inactive are the calls of the source. The rule behind the calls is not given here. A value given as a limit tells only on which side of the number the result lay.

Holding throughout (assay type): functional
Assay [1] concerns Staphylococcus aureus. As to the kind of experiment: Antimicrobial activity against Staphylococcus aureus.
Another assay deals with Pseudomonas aeruginosa. As to the kind of experiment: Antimicrobial activity against Pseudomonas aeruginosa.
The subject of assay [2] is Streptococcus pneumoniae. As to the kind of experiment: Antimicrobial activity against Streptococcus pneumoniae CL 2883 grown in iso sensitet medium after 20 hrs by 2-fold serial broth dilution method. The conditions noted are these: CL 2883, 20 h. Put shortly:
(§1)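 MIC for each strain determined following the NCCLS (now CLSI) method, using 2-fold serial dilution of the compound. For the S. aureus Smith strain, MIC was also run with 50% human serum in the medium.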

The test system of another assay is Candida albicans. As to the kind of experiment: Antimicrobial activity against Candida albicans MY 1055 after 20 hrs by 2-fold serial broth dilution method. The settings on record: MY 1055, 20 h. Put shortly: as §1
(In broth dilution the organism is exposed to a series of concentrations in liquid medium.)

For another assay, the system named is Bacillus subtilis. Briefly: Antimicrobial activity against Bacillus subtilis MB 964 after 20 hrs by 2-fold serial broth dilution method. The settings on record: MB 964, 20 h. The method, boiled down:
as §1

For assay [3], the system named is Escherichia coli. Briefly: Antimicrobial activity against Escherichia coli MB 5746 harboring envA/tolC gene after 20 hrs by 2-fold serial broth dilution method. The settings on record: MB 5746, 20 h. The method, boiled down: (§2)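 MIC read following the NCCLS (now CLSI) method, using 2-fold serial dilutions of test compound against each strain.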
For assay [4], the system named is Staphylococcus aureus. As to the kind of experiment: Antimicrobial activity against Staphylococcus aureus Smith MB 2865 after 20 hrs by 2-fold serial broth dilution method. The settings on record: Smith MB 2865, 20 h. Put shortly: as §1
A further assay deals with Haemophilus influenzae. Briefly: Antimicrobial activity against Haemophilus influenzae MB 4572 after 20 hrs by 2-fold serial broth dilution method. The settings on record: MB 4572, 20 h. Put shortly:
as §1

For assay [5], the system named is Streptococcus pneumoniae. Briefly: Antimicrobial activity against Streptococcus pneumoniae CL 2883 grown in 2.5 % lysed horse blood medium after 20 hrs by 2-fold serial broth dilution method. The settings on record: CL 2883, 20 h. Put shortly: as §1
Assay [6] has as its system Escherichia coli. As to the kind of experiment: Antimicrobial activity against wild-type Escherichia coli MB 2884 after 20 hrs by 2-fold serial broth dilution method. The settings on record: MB 2884, 20 h. Put shortly: as §1
A further assay has as its system Enterococcus faecalis. Briefly: Antimicrobial activity against vancomycin-sensitive Enterococcus faecalis CL 8516 after 20 hrs by 2-fold serial broth dilution method. The settings on record: CL 8516, 20 h. Put shortly:
as §2

For assay [7], the system named is Staphylococcus aureus. As to the kind of experiment: Antimicrobial activity against Staphylococcus aureus Smith MB 2865 after 20 hrs by 2-fold serial broth dilution method in presence of 50 % human serum. The conditions noted are these: for MIC: Smith MB 2865, 20 h. Put shortly: as §1

On to `COc1cc(O)c2c(c1)C(=O)C1=C(C2=O)[C@H](C)[C@@H](O)[C@@](C)(O)[C@@H]1O`, for which the MIC with Staphylococcus aureus [1] and in the assay on Pseudomonas aeruginosa was 12.5 µg/mL (≈ 37.4 µM) each time.
`COc1cc(O)c2c(c1)C(=O)C1=C(C[C@H](O)[C@@](C)(O)[C@@H]1O)C2=O`: the MIC against Staphylococcus aureus [1] and against Pseudomonas aeruginosa was 12.5 µg/mL (≈ 39 µM) in each case.
As for `COc1cc(O)c2c(c1)C(=O)C1=C(C2=O)[C@H](O)[C@H](O)[C@@](C)(O)[C@@H]1O`, the MIC with Staphylococcus aureus [1] and in the assay on Pseudomonas aeruginosa was 12.5 µg/mL (≈ 37.2 µM) in each case.
On to `COc1cc(O)cc2c1C(=O)C1=C(C2=O)[C@H](O)[C@](C)(O)[C@H](O)[C@H]1O`, for which the MIC against Staphylococcus aureus [1] and against Pseudomonas aeruginosa was 12.5 µg/mL (≈ 37.2 µM) throughout.
With `COc1cc(O)cc2c1C(=O)C1=C(C2=O)[C@@H](O)[C@](C)(O)[C@H](O)[C@H]1O`, the MIC with Staphylococcus aureus [1] and against Pseudomonas aeruginosa was 12.5 µg/mL (≈ 37.2 µM) in each case.
In the case of `C[C@@]1(O)CCC2=C(C(=O)c3cccc(O)c3C2=O)[C@@H]1O`, the MIC in the assay with Streptococcus pneumoniae [2] was found to be 4 µg/mL (≈ 14.6 µM); in the assay on Candida albicans, 8 µg/mL (≈ 29.2 µM); in the assay on Bacillus subtilis, 2 µg/mL (≈ 7.29 µM); with Escherichia coli [3], 32 µg/mL (≈ 117 µM); against Staphylococcus aureus [1] it was 2 µg/mL (≈ 7.29 µM); in the assay with Staphylococcus aureus [4], 4 µg/mL (≈ 14.6 µM). Further, the MIC is 2 µg/mL (≈ 7.29 µM) in the assay on Haemophilus influenzae; 8 µg/mL (≈ 29.2 µM) against Streptococcus pneumoniae [5]; above 64 µg/mL against Escherichia coli [6]; 1 µg/mL (≈ 3.65 µM) against Enterococcus faecalis; above 64 µg/mL in the assay with Staphylococcus aureus [7].
As for `COc1cc(O)c2c(c1)C(=O)C1=C(C2=O)[C@H](O)[C@@H](O)[C@@](C)(O)[C@@H]1O` [ALTERSOLANOL A], the MIC in the assay on Staphylococcus aureus [1] and in the assay with Pseudomonas aeruginosa was 12.5 µg/mL (≈ 37.2 µM) throughout.
Take `COc1cc(O)c2c(c1)C(=O)C1=C(C[C@@H](O)[C@@](C)(O)C1)C2=O` [ALTERSOLANOL B]: the MIC against Staphylococcus aureus [1] and against Pseudomonas aeruginosa was 12.5 µg/mL (≈ 41.1 µM) in each case.
As for `COc1cc(O)c2c(c1)C(=O)C1=C(C[C@@H](O)[C@@](C)(O)[C@@H]1O)C2=O` [ALTERSOLANOL C], the MIC with Staphylococcus aureus [1] and against Pseudomonas aeruginosa was 12.5 µg/mL (≈ 39 µM) in each case.
Regarding `COc1cc(O)c2c(c1)C(=O)[C@H]1C[C@](C)(O)[C@H](O)C[C@@H]1[C@H]2O` [ALTERSOLANOL J], the MIC against Staphylococcus aureus [1] and against Pseudomonas aeruginosa was 12.5 µg/mL (≈ 40.5 µM) throughout.
For the compound `COc1cc(O)c2c(c1)C(=O)[C@@H]1[C@H](C[C@@H](O)[C@@](C)(O)[C@@H]1O)[C@H]2O` [ALTERSOLANOL K], the MIC in the assay on Candida albicans was determined as 8 µg/mL (≈ 24.7 µM); against Staphylococcus aureus [1], 12.5 µg/mL (≈ 38.5 µM); in the assay on Pseudomonas aeruginosa it was 12.5 µg/mL (≈ 38.5 µM). Also, in the assay with Staphylococcus aureus [7], the result was Active.
Take `CC1(C)S[C@@H]2[C@H](NC(=O)Cc3ccccc3)C(=O)N2[C@H]1C(=O)O` [PENICILLIN G]: the MIC against Streptococcus pneumoniae [2] was below 0.015 µg/mL; against Candida albicans, above 64 µg/mL; with Bacillus subtilis, below 0.06 µg/mL; with Escherichia coli [3], 8 µg/mL (≈ 23.9 µM); with Staphylococcus aureus [4], below 0.06 µg/mL; in the assay on Haemophilus influenzae, 0.06 µg/mL (≈ 0.179 µM). For the same compound, the MIC is below 0.015 µg/mL with Streptococcus pneumoniae [5], 4 µg/mL (≈ 12 µM) in the assay with Enterococcus faecalis and 0.12 µg/mL in the assay with Staphylococcus aureus [7].
